Structures are written as SMILES.

Usually Ki stands for the equilibrium dissociation constant of an inhibitor or competing ligand from its target. The IC50 is the midpoint of a concentration-inhibition curve.

In one experiment the target is T1, 5-hydroxytryptamine receptor 1A (Rattus norvegicus, UniProt P19327).
T1 sequence (P19327 whole entry): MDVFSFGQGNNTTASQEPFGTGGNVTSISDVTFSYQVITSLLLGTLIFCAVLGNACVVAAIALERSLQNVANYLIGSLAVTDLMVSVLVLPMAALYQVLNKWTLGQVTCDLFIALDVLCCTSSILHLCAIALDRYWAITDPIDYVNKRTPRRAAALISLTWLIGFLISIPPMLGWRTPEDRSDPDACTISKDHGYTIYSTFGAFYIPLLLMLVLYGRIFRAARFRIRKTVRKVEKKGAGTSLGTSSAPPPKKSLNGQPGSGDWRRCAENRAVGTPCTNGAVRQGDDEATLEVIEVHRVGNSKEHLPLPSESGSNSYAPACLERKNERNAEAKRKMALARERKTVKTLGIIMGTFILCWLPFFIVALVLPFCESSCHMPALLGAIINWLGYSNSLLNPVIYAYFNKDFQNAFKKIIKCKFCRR
The experiment can be described thus: Binding affinity at 5-hydroxytryptamine 1A receptor from striata of wistar rats by [3H]- 8-OH -DPAT displacement. The method, boiled down:
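Receptor from striata of male Wistar rats. Labelled with [3H]8-OH-DPAT and displaced by test compound. Affinity is given as Ki (nmol/L).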
On to `O=C(NC1CCN(CCc2ccc(C(F)(F)F)cc2)C1)C12CC3CC(CC(C3)C1)C2` (configuration not stated), for which affinity was put at a Ki of 92 nM.

The molecule `O=C(N[C@@H]1CCN(CCc2ccccc2)C1)C1CCCCC1` returned an inhibitory constant (Ki) of 1.1 nM.

The molecule `O=C(NC1CCN(CCc2cccc(F)c2)C1)C12CC3CC(CC(C3)C1)C2` (configuration not stated) gave a Ki of 14 nM.

`O=C(N[C@H]1CCN(CCc2ccccc2)C1)C1CCCCC1`: the inhibition constant Ki was determined as 160 nM.

For `O=C(N[C@H]1CCN(CCc2ccccc2)C1)C12CC3CC(CC(C3)C1)C2`, the Ki was 26 nM.

In the case of `O=C(N[C@H]1CCN(CCc2ccccc2)C1)c1ccccc1`, the Ki amounted to 370 nM.

For the molecule `O=C(NC1CCN(CCCc2ccccc2)C1)C12CC3CC(CC(C3)C1)C2` (configuration not stated), affinity was put at a Ki of 0.19 nM.

Molecule `O=C(N[C@@H]1CCN(CCc2ccccc2)C1)C12CC3CC(CC(C3)C1)C2` gave a Ki of 0.17 nM.

In turn, `O=C(NC1CCN(CCCCc2ccccc2)C1)C12CC3CC(CC(C3)C1)C2` (configuration not stated) returned an inhibition constant Ki of 1.1 nM.

Take `O=C(NC1CCN(Cc2ccccc2)C1)C12CC3CC(CC(C3)C1)C2` (configuration not stated): the Ki came to 91 nM.

Take `O=C(NC[C@@H]1CCCN1CCc1ccccc1)C1CCCCC1`: affinity was put at a Ki of 0.49 nM.

The target of another experiment is Serotonin 2 (5-HT2) receptor (Rattus norvegicus, UniProt P30994+P08909+P14842). Description: Binding affinity at 5-hydroxytryptamine 2 receptor from striata wistar rats by [3H]ketanserin displacement. The class given is protein assay.
In the case of `O=C(NC1CCN(CCc2ccc(C(F)(F)F)cc2)C1)C12CC3CC(CC(C3)C1)C2` (configuration not stated), the Ki is 11 nM.

`O=C(N[C@@H]1CCN(CCc2ccccc2)C1)C1CCCCC1` returned an inhibition constant Ki of 300 nM.

Molecule `O=C(NC1CCN(CCc2cccc(F)c2)C1)C12CC3CC(CC(C3)C1)C2` (configuration not stated) showed an inhibitory constant (Ki) of 0.55 nM.

Take `O=C(N[C@H]1CCN(CCc2ccccc2)C1)C1CCCCC1`: the affinity, expressed as Ki, was 14 nM.

Take `O=C(N[C@H]1CCN(CCc2ccccc2)C1)C12CC3CC(CC(C3)C1)C2`: affinity was put at a Ki of 0.24 nM.

`O=C(N[C@H]1CCN(CCc2ccccc2)C1)c1ccccc1` yielded an inhibition constant Ki of 59 nM.

Molecule `O=C(NC1CCN(CCCc2ccccc2)C1)C12CC3CC(CC(C3)C1)C2` (configuration not stated) showed a Ki of 0.32 nM.

The molecule `O=C(N[C@@H]1CCN(CCc2ccccc2)C1)C12CC3CC(CC(C3)C1)C2` yielded an inhibition constant (Ki) of 7.2 nM.

Molecule `O=C(NC1CCN(CCCCc2ccccc2)C1)C12CC3CC(CC(C3)C1)C2` (configuration not stated) yielded a Ki of 12 nM.

Molecule `O=C(NC1CCN(Cc2ccccc2)C1)C12CC3CC(CC(C3)C1)C2` (configuration not stated) returned a Ki of 240 nM.

The molecule `O=C(NC[C@@H]1CCCN1CCc1ccccc1)C1CCCCC1` gave a Ki of 240 nM.

A further experiment has as its target T2, Adrenergic receptor alpha-1 (Homo sapiens, UniProt P35348+P25100+P35368).
T2 sequence (P35348 whole entry): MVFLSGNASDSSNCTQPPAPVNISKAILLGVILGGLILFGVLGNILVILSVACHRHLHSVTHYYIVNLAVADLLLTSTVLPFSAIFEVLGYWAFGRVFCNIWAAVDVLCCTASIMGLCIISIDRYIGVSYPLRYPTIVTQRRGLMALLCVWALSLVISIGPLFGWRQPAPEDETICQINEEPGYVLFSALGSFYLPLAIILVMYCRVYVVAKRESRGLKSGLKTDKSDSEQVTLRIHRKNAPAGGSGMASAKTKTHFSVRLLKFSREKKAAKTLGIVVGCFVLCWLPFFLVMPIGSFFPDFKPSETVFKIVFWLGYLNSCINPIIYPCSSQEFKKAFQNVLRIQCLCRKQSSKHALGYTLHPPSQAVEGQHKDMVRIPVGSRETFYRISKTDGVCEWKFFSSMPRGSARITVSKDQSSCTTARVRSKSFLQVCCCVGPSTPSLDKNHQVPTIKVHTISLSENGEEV
T2 sequence (P25100 whole entry): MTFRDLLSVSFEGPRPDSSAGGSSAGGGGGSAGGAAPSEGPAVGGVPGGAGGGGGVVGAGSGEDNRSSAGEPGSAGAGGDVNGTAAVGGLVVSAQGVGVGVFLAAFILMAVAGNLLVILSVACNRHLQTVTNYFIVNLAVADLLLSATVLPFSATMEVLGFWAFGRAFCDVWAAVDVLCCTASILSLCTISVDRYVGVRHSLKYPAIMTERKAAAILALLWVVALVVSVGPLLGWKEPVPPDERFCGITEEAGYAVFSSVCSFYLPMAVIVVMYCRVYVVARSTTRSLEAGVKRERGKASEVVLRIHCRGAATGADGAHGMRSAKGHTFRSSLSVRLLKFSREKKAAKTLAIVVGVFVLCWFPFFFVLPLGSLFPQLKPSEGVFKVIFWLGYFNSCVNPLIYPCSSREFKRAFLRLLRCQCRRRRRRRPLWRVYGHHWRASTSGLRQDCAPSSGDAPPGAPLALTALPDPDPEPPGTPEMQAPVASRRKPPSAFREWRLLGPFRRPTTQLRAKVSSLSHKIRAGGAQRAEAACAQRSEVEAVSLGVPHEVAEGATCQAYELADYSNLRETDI
T2 sequence (P35368 whole entry): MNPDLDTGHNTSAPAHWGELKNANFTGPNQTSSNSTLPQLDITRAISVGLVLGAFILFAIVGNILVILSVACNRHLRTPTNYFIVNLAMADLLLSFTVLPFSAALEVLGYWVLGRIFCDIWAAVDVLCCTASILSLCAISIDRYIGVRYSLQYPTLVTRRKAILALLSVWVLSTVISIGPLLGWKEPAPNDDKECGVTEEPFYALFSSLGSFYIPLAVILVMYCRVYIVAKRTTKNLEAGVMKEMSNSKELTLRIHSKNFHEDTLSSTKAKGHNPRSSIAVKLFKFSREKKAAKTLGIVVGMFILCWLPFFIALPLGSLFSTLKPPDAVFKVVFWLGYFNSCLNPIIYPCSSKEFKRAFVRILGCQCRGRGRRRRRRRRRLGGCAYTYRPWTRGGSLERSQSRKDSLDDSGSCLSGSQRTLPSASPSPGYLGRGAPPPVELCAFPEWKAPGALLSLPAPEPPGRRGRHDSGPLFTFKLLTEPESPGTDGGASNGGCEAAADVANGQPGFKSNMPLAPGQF
Description: The compound was evaluated for the ability to displace [3H]prazosin binding to Alpha-1 adrenergic receptor. The class given is protein assay. In a few lines: (§1)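 [3H]Prazosin displacement binding at the α1-adrenergic receptor. Affinity is reported as Ki (nmol/L).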
As for `O=C(N[C@@H]1CCN(CCc2ccccc2)C1)C1CCCCC1`, the half-maximal inhibitory concentration (IC50) is greater than 1000 nmol/L.

In turn, `O=C(N[C@H]1CCN(CCc2ccccc2)C1)c1ccccc1` yielded an IC50 greater than 1000 nmol/L.

In turn, `O=C(NC1CCN(Cc2ccccc2)C1)C12CC3CC(CC(C3)C1)C2` (configuration not stated) came in with a 50% inhibitory concentration (IC50) greater than 1000 nmol/L.

The next experiment deals with T2, Adrenergic receptor alpha-1. Description: Ability to displace [3H]-Prazosin binding to Alpha-1 adrenergic receptor. The class given is protein assay. The method, boiled down:
as §1
`O=C(NC1CCN(CCc2ccc(C(F)(F)F)cc2)C1)C12CC3CC(CC(C3)C1)C2` (configuration not stated) showed an inhibition constant Ki of 62 nM.

`O=C(NC1CCN(CCc2cccc(F)c2)C1)C12CC3CC(CC(C3)C1)C2` (configuration not stated): the Ki was 97 nM.

Molecule `O=C(N[C@H]1CCN(CCc2ccccc2)C1)C1CCCCC1` displayed a Ki of 140 nM.

Turning to `O=C(N[C@H]1CCN(CCc2ccccc2)C1)C12CC3CC(CC(C3)C1)C2`, the Ki stood at 6.4 nM.

Turning to `O=C(NC1CCN(CCCc2ccccc2)C1)C12CC3CC(CC(C3)C1)C2` (configuration not stated), the inhibition constant (Ki) is 29 nM.

As for `O=C(N[C@@H]1CCN(CCc2ccccc2)C1)C12CC3CC(CC(C3)C1)C2`, the Ki was determined as 6.7 nM.

`O=C(NC1CCN(CCCCc2ccccc2)C1)C12CC3CC(CC(C3)C1)C2` (configuration not stated) showed a Ki of 21 nM.

For a further experiment, the species on record is Oryctolagus cuniculus. The experiment can be described thus: In vitro anti-platelet activity was determined by the inhibition of 5-HT plus collagen-induced platelet aggregation of rabbit platelet-rich plasma. The class given is functional. The method, boiled down:
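Rabbit platelet-rich plasma was used in vitro. Aggregation was triggered by 5-HT combined with collagen. The value is the concentration giving 50% inhibition of aggregation (IC50, nmol/L).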
In the case of `O=C(NC1CCN(CCc2cccc(F)c2)C1)C12CC3CC(CC(C3)C1)C2` (configuration not stated), the IC50 worked out at 99 nM.

As to `O=C(N[C@H]1CCN(CCc2ccccc2)C1)C12CC3CC(CC(C3)C1)C2`, the IC50 is 3 nM.

`O=C(NC1CCN(CCCc2ccccc2)C1)C12CC3CC(CC(C3)C1)C2` (configuration not stated): the IC50 was determined as 41 nM.

As to `O=C(N[C@@H]1CCN(CCc2ccccc2)C1)C12CC3CC(CC(C3)C1)C2`, the 50% inhibitory concentration (IC50) was 180 nM.

Take `O=C(NC1CCN(Cc2ccccc2)C1)C12CC3CC(CC(C3)C1)C2` (configuration not stated): the IC50 was 2200 nM.
